Source: PubChem
Shown are actives, neighbours in structure and some others; about 2.1% of the full set was active somewhere.
ABCG2 block – ABCG2 efflux pump inhibitors, primary screen, multiplex with ABCB1, IgMXP3 cells, flow cytometry; JC-1 efflux; Broad substrate specificity ATP-binding cassette transporter ABCG2 (Homo sapiens), Q9UNQ0; 190,000 compounds, 0.1% hits; inhibition, % at 6.6 µM;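 active means inhibition above 80%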
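material = IgMXP3 (ABCG2) plus far-red-tagged CCRF-Adr (ABCB1) cells | amount = 3 million cells/mL, equal mix of both lines | also added = JC-1 transporter substrate | dosing = one concentration, 6.6 µM final | schedule = 10 min at 25 °C | measured by = flow cytometric JC-1 green MFI at 530 nm | read-out basis = percent efflux inhibition, scaled nicardipine 100% to DMSO 0%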
Arbovirus anti – antivirals against arbovirus infection, primary screen, cell-based, full library, 10K replicate subset; arbovirus infection cell-based antiviral screen; inhibition, % at 10 µM; AID 1251, 2008; 200,000 compounds, 0.37% hits; in the data active means inhibition above about 30%
Autophagy mod – autophagy modulators in MEF cells, primary screen, imaging, high-content, MEF GFP-LC3; MEF GFP-LC3 puncta imaging; test concentration mostly 10 µM; calls only at 10 µM (by protocol); 190,000 compounds, 0.98% hits; AID 463193, 2010;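 active means percentage of spot-positive cells more than 3 SD above its plate mean, without a fluorescence outlier flag or 80% toxicity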
ABCB1 inh – ABCB1 efflux pump inhibitors, primary screen, cell-based, multiplex, flow cytometry, ABCG2 counter-screen. ATP-dependent translocase ABCB1 (Homo sapiens), P08183. CCRF-Adr cells, JC-1 efflux. inhibition, % at 6.6 µM. 190,000 compounds, 0.067% hits. AID 1326, 2008; in the data active means inhibition above about 40%;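 further: higher value means more JC-1 retained so stronger ABCB1 efflux block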
MT stabilize HCS – microtubule stabilizers in HeLa cells, primary screen, imaging, high-content imaging | HeLa tubulin immunostaining HCS, 24 h; share of cells brighter than vehicle mean+2SD | % tubulin-high responders, % at 10 µM | 200,000 compounds, 0.83% hits;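 active means plate Z-score above 3 for both tubulin-high and condensed-nucleus cell shares, with cell loss under 80%, at 10 µM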;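 further: anti alpha tubulin signal scored within the nucleus-defined area of each cell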
bCat nuc transl – modulators of beta-catenin nuclear translocation, primary screen, imaging, HeLa cells, immunofluorescence, high-content; 190,000 compounds, 0.3% hits; nuclear translocation activity, % at 5 µM;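 active means nuclear translocation activity above 50% at 5 µM, with a well cell count of 50 or more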;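 further: per-cell ratio of nuclear to cytoplasmic median beta-catenin stain intensity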
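Test system: human HeLa cells, endogenous beta-catenin. Times: 24 h compound exposure, 37°C. Measured by: beta-catenin immunofluorescence imaging with DAPI.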
A number is an active result; . = inactive; / = not tested or not shown; + = active, no number.

SMILES	ABCG2 block	Arbovirus anti	Autophagy mod	ABCB1 inh	MT stabilize HCS	bCat nuc transl
CCOc1ccccc1NC(=O)c1cc(C(=O)c2cc(Br)ccc2O)coc1=N	.	.	.	.	12	/
CCN1C(=O)C2(Nc3ccccc3-c3nc4ccccc4n32)c2cc(OC)ccc21 (stereo not given)	.	.	.	53	.	.
CCOc1ccccc1NC(=O)C1CCN(C(=O)c2cccs2)CC1	.	.	+	.	.	.
O=C(N/N=C/c1ccc(Cl)cc1Cl)c1n[nH]c2c1CCCC2	.	.	.	.	21.5	.
Cc1cc(=O)n2nc(-c3ccc(C(F)(F)F)cc3)sc2n1	.	.	.	.	.	.
FC(F)(F)c1ccc2c(c1)N1CCCC1CN2 (stereo not given)	.	.	+	.	.	.
O=C(NC(=S)NCc1nc2ccccc2[nH]1)c1ccccc1F	.	.	.	.	.	.
CCN(CC)CCOc1ccc2nc(N(C)C)sc2c1	.	.	.	.	.	.
CCC(OC(=O)c1cccs1)C(=O)NCc1ccc(C)cc1 (stereo not given)	.	.	+	.	.	.
Cc1cc(/C=C2\Sc3ccccc3N2C)cc(C)[n+]1CC1CCCO1 (stereo not given)	.	.	+	.	.	.
CCN(CCNC(=O)C1CCN(Cc2nc(-c3ccc(Cl)cc3)oc2C)CC1)c1ccccc1	.	.	+	.	.	.
O=C(CCSc1ccccc1)NC(=O)COC(=O)C1CCCCC1	.	.	.	.	.	.
O=C(NC1CCCCCCC1)c1ccco1	.	.	.	.	.	/
COc1ccc(NC(=S)N(CCCN2CCC(C)CC2)Cc2cccs2)cc1Cl	.	.	.	.	.	.
Oc1ccccc1OCCOc1ccccc1OCCOc1ccccc1O	/	/	/	/	/	.
COc1ccccc1NC(=O)c1ccc(-c2ccc(Br)cc2)o1	.	.	.	.	39	.
O=C(NCc1ccco1)C1CCCCC1	.	.	.	.	.	.
CCN1CCN(CCCNC(=O)c2csc3c2CCCCC3)CC1	.	.	.	.	.	.
CCOc1ncccc1C(=O)N1CCN(C(=O)c2ccccc2)CC1	.	.	.	.	.	.
Cc1ccc(N)c(C(O)(C(F)(F)F)C(F)(F)F)c1	.	.	+	.	.	/
COC(=O)Nc1nc(-c2ccccc2)c(C(=O)c2ccccc2)s1	.	.	.	.	.	162
Cc1cccc2cc3c(N)c(C(=O)N4CCc5ccccc54)sc3nc12	.	.	+	.	12	.
CCOc1ncccc1C(=O)N1CCN(c2cccc(C)c2C)CC1	.	.	.	.	11	186
O=C(NCc1ccncc1)Nc1cc(Cl)ccc1Cl	.	.	.	.	.	.
O=C(Nc1ccccc1)c1ccc2ccccc2n1	.	.	.	.	.	.
SMILES	ABCG2 block	Arbovirus anti	Autophagy mod	ABCB1 inh	MT stabilize HCS	bCat nuc transl
CC(=O)Nc1nc2ccccc2n1CCOc1ccccc1	.	.	.	.	.	/
CN(C)/N=C/c1ccc(P(c2ccc(/C=N/N(C)C)o2)c2ccc(/C=N/N(C)C)o2)o1	.	31	.	.	.	.
O=C(Nc1ccc(Cl)cc1)Nc1ccc(N2CCOCC2)cc1	.	.	.	.	.	.
S=C(Nc1ccccc1)Nc1nc2ccccc2n1CCOc1ccccc1	.	.	.	.	30	.
CCN(CCCNC(=O)COc1cc(=O)n(CC)c2ccccc12)Cc1ccccc1	.	.	+	.	.	.
Cc1ccccc1NS(=O)(=O)c1ccc(OCC(=O)NCc2cccnc2)cc1	.	.	+	.	.	.
COC(=O)c1ccc(CSC2=NCCS2)cc1	.	.	.	.	.	.
COCC(=O)Nc1cc(Cl)ccc1C(F)(F)F	.	.	.	.	.	.
